Legend:
Leishmania major = assay: Antileishmanial activity against wild type Leishmania major FV1 promastigotes […] assessed as inhibition of parasite growth incubated for 72 hrs by automatic microtiter plate reader analysis; type: functional, organism-based
In short: (§1)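 Promastigotes were grown in Schneider's medium (4 mM glutamine, gentamicin, 10% heat-inactivated FBS, pH 6.9, 27 °C). Cells were seeded at 1.5 × 10^5/well and exposed to a concentration series for 72 h at 27 °C.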

RAW264.7 = assay: Cytotoxicity against mouse RAW264.7 cells assessed as inhibition of cell growth incubated for 72 hrs by MTS assay; type: functional, cell-based; details: RAW264.7, 72 h
In short: (§2)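 Cells in DMEM + 10% heat-inactivated FBS with penicillin/streptomycin at 37 °C, 5% CO2. They were seeded at 1 × 10^4/well and incubated with a concentration series for 72 h at 37 °C. Viability was read by MTS/PMS assay at 490 nm and IC50 derived.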

[1] = Metabolic stability in rat liver microsome assessed as compound remaining at 20 uM measured after 32 mins in presence of NADP and GSH by HPLC analysis; type: ADME; details: liver microsomes, read-out: Stability
In short: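 Rat liver microsomes (final 2 mg/mL) in 50 mM phosphate pH 7.4 with 0.3 mM NADP+, 5.3 mM glucose-6-phosphate, G6PDH, 10 mM MgCl2 and 5 mM EDTA. 20 μM compound added at 37 °C. Aliquots at 0, 16 and 32 min were quenched in ice-cold acetonitrile and centrifuged. HPLC peak area at 254/280 nm was expressed relative to 0 min.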

[2] = Metabolic stability in rat liver S9 fraction assessed as compound remaining at 20 uM measured after 32 mins in presence of NADP and GSH by HPLC analysis; type: ADME, subcellular; details: read-out: Stability
In short: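 Rat liver S9 (final 4 mg/mL) in 50 mM phosphate pH 7.4 with NADPH-regenerating system (0.3 mM NADP+, 5.3 mM glucose-6-phosphate, G6PDH), 10 mM MgCl2 and 5 mM EDTA. Pre-warmed 10 min at 37 °C, then 20 μM compound and 5.5 μM GSH added. Samples taken at 0, 16 and 32 min were quenched in ice-cold acetonitrile. HPLC (254/280 nm) peak area was expressed relative to 0 min.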

Leishmania donovani [3] = assay: Antileishmanial activity against miltefosine resistant Leishmania donovani HU3MILR40 promastigotes […] assessed as inhibition of parasite growth incubated for 72 hrs by automatic microtiter plate reader analysis; type: functional, organism-based
In short: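 Promastigote (free parasite) assay: Schneider's Drosophila medium with 4 mM glutamine, 25 μg mL−1 gentamicin, 10% heat-inactivated FBS, pH 6.9, 27 °C. 1.5 × 10^5 promastigotes per well exposed to a concentration series for 72 h at 27 °C.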

Leishmania donovani [4] = assay: Antileishmanial activity against wild type Leishmania donovani HU3 promastigotes […] assessed as inhibition of parasite growth incubated for 72 hrs by automatic microtiter plate reader analysis; type: functional, organism-based
[5] = molecular target: T1, Voltage-gated inwardly rectifying potassium channel KCNH2 (Homo sapiens, UniProt Q12809); assay: Inhibition of human ERG stably overexpressed in HEK293 cells incubated for 30 mins by FLIPR assay; type: toxicity, cell-based; details: human, hek293, 0.5 h; time 30 min
[6] = Cytotoxicity against mouse L929 cells assessed as inhibition of cell growth incubated for 72 hrs by MTS assay; type: toxicity, cell-based; in short: as §2
Leishmania amazonensis [7] = assay: Antileishmanial activity against wild type Leishmania amazonensis LV78 promastigotes […] assessed as inhibition of parasite growth incubated for 72 hrs by automatic microtiter plate reader analysis; type: functional, organism-based; in short: as §1
[8] = Hepatotoxicity against mouse TAMH cells assessed as cell viability at 7.8 to 125 uM incubated for 24 to 48 hrs by MTT assay; type: toxicity, cell-based; details: dose lower 7.8 µM, time lower 24 hrs, dose upper 125 µM, time upper 48 hrs, read-out: Activity
In short: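 TAMH mouse liver cells in FCS-free DMEM/F12 with 5% PANEXIN NTA, 10 mM nicotinamide and gentamicin. Seeded at 20 000/well and attached 24 h at 37 °C, 5% CO2. DMSO-diluted compounds were applied for 24 or 48 h. MTT was added for 4 h, formazan dissolved in DMSO and A570 read. Viability was background-corrected and expressed relative to DMSO controls; mean ± SD, ≥3 experiments.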

Leishmania braziliensis [9] = assay: Antileishmanial activity against wild type Leishmania braziliensis UA847 promastigotes […] assessed as inhibition of parasite growth incubated for 72 hrs by automatic microtiter plate reader analysis; type: functional, organism-based; in short: as §1
[10] = molecular target: T1, Voltage-gated inwardly rectifying potassium channel KCNH2; assay: (§3) Inhibition of human ERG stably overexpressed in HEK293 cells assessed as remaining activity at 6 uM incubated for 30 mins by FLIPR assay; type: toxicity, cell-based; details: hek293, 0.5 h, 6 µM
In short: (§4)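 HEK-293 cells stably expressing hERG, seeded at 60 000/well and grown 24 h. Compounds were added in DMSO (final 0.5%) and incubated 30 min in the dark. After 20 s baseline, Tl+ stimulus (3 mM) was added and fluorescence (ex 485/em 535 nm) recorded for 2.5 min.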

hERG (KCNH2) = hERG (KCNH2) (Homo sapiens, UniProt Q12809); assay: as §3; type: toxicity, cell-based; details: HEK293 cells stably overexpressing hERG, read-out: Activity; in short: as §4
[11] = Hepatotoxicity against human HepG2 cells assessed as cell viability at 125 uM incubated for 48 hrs by MTT assay; type: toxicity, cell-based; details: HepG2 cells, read-out: Activity
In short: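 HEP-G2 cells in RPMI 1640 + 10% heat-inactivated FBS, penicillin/streptomycin. Seeded at 15 000/well and attached 24 h at 37 °C, 5% CO2. Compounds were serially diluted in DMSO, with 24 or 48 h exposure. MTT (2.5 mg/mL solution) was added for 4 h, formazan dissolved in DMSO and A570 read. Viability was background-corrected against DMSO-treated cell controls; mean ± SD, ≥3 experiments.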

[12] = Cytotoxicity against mouse peritoneal macrophage assessed as inhibition of cell growth incubated for 72 hrs by giemsa staining based analysis; type: toxicity; details: peritoneal macrophages
Leishmania braziliensis [13] = assay: Antileishmanial activity against wild type Leishmania braziliensis UA847 amastigotes infected in mouse peritoneal macrophage assessed as inhibition of parasite growth incubated for 72 hrs by giemsa staining based analysis; type: functional, organism-based
In short: (§5)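 Mouse peritoneal macrophages (1 × 10^5/well on coverslips, DMEM + 10% heat-inactivated FBS, penicillin/streptomycin) adhered overnight at 37 °C, 5% CO2. They were infected overnight with late-log promastigotes at a 20:1 parasite:macrophage ratio. Cells were then treated with compound for 72 h at 37 °C and Giemsa-stained. Amastigotes per 100 macrophages were counted to derive IC50; mean ± SD of 3–4 independent experiments.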

Leishmania donovani [14] = assay: Antileishmanial activity against miltefosine resistant Leishmania donovani HU3MILR40 amastigotes infected in mouse peritoneal macrophage assessed as inhibition of parasite growth incubated for 72 hrs by giemsa staining based analysis; type: functional, organism-based
In short: (§6)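 Mouse peritoneal macrophages in DMEM + 10% heat-inactivated FBS, penicillin/streptomycin; 1 × 10^5 cells per well on coverslips, adhered overnight at 37 °C, 5% CO2, non-adherent cells washed off. Infected overnight with late-log promastigotes at parasite:macrophage 40:1. Compound exposure 72 h at 37 °C; Giemsa stain, amastigotes per 100 macrophages counted, IC50 derived; means ± SD of 3–4 independent experiments.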

Leishmania donovani [15] = assay: Antileishmanial activity against wild type Leishmania donovani HU3 amastigotes infected in mouse peritoneal macrophage assessed as inhibition of parasite growth incubated for 72 hrs by giemsa staining based analysis; type: functional, organism-based; in short: as §6
Leishmania amazonensis [16] = assay: Antileishmanial activity against wild type Leishmania amazonensis LV78 amastigotes infected in mouse peritoneal macrophage assessed as inhibition of parasite growth incubated for 72 hrs by giemsa staining based analysis; type: functional, organism-based; in short: as §5

T1 sequence (Q12809 whole entry): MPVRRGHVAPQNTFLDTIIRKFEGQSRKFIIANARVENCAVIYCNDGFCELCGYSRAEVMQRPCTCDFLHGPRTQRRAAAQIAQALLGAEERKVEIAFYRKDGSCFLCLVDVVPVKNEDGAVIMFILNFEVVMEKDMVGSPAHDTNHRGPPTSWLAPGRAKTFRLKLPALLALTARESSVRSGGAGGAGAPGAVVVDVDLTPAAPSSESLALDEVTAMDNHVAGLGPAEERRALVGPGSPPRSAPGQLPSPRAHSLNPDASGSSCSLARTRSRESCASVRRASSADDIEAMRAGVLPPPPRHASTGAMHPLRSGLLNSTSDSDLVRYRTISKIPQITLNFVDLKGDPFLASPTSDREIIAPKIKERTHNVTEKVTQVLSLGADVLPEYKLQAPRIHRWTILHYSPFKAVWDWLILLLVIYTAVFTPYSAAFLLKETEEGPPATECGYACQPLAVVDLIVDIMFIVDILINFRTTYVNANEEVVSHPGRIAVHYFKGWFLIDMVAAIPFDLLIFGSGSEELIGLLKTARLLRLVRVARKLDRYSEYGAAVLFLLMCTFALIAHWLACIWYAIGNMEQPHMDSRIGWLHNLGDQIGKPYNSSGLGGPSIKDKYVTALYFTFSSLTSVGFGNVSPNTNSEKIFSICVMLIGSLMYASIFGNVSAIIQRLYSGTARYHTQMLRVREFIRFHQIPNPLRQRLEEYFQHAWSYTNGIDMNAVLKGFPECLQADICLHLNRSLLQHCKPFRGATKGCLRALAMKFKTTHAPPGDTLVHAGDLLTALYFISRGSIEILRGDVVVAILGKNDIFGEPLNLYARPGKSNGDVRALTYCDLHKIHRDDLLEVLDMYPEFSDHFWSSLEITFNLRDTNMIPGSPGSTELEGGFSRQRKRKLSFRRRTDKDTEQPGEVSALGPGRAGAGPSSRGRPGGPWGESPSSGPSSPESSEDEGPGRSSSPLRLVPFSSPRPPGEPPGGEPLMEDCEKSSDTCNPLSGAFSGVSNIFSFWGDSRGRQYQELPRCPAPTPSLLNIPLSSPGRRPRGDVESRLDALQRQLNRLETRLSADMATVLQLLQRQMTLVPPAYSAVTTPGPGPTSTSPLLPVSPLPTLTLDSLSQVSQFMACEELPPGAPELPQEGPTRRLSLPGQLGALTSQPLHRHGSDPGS
Sequence of hERG (KCNH2) (Q12809 whole entry): as above

Structure (SMILES)	IC50 (Leishmania major) [µM]	IC50 (RAW264.7) [µM]	remaining at 32 min, 20 µM [1] [%]	remaining at 32 min, 20 µM [2] [%]	IC50 (Leishmania donovani [3]) [µM]	IC50 (Leishmania donovani [4]) [µM]	IC25 [5] [µM]	IC50 at 72 h [6] [µM]	IC50 (Leishmania amazonensis [7]) [µM]	viability at up to 125 µM [8] [%]	IC50 (Leishmania braziliensis [9]) [µM]	inhibition (INH) [10]	activity at 0.5 h, 6 µM (hERG (KCNH2)) [%]	viability at 48 h, 125 µM [11] [%]	IC50 at 72 h [12] [µM]	IC50 (Leishmania braziliensis [13]) [µM]	IC50 (Leishmania donovani [14]) [µM]	IC50 (Leishmania donovani [15]) [µM]	IC50 (Leishmania amazonensis [16]) [µM]
CSc1ccc(NC(=O)c2ncc([N+](=O)[O-])n2C)cc1	6.5	> 100	0	6.9	> 20	> 20	> 3.1	> 100	> 20	> 50	> 20								
COc1ccc(Cn2ccn3cc([N+](=O)[O-])nc3c2=O)cc1	6.9	> 100	100	100	> 18.5	> 12.4	> 2	> 100	> 20	> 50	> 20								
CSc1ccc(NC(=O)c2ncc([N+](=O)[O-])[nH]2)cc1	> 20	> 68.7	18.4	68.2	> 13.9	> 20	> 12.5	84.7	> 20	56	> 20	Not_active							
Cn1c([N+](=O)[O-])cnc1COc1ccc(S(C)(=N)=O)cc1 (configuration not stated)	2.7	> 100	100	100	12.3	12.2	> 100	> 100	14.6	> 50	9.6	Not_active							
CSc1ccc(NCc2ncc([N+](=O)[O-])n2C)cc1	9.5	> 100	0	73.4	11.9	> 20	3.1	> 100	> 20	> 50	> 20		48						
CSc1ccc(CCc2ncc([N+](=O)[O-])n2C)cc1	9.1	> 91.7	0	47.5	7.1	12.5	9.8	> 100	27.2	> 50	17.5		64						
CSc1ccc(Cn2ccn3cc([N+](=O)[O-])nc3c2=O)cc1	8.9	48.1	93.1	100	> 20	> 16.6	> 2	> 57.5	> 20	> 50	> 20								
CSc1ccc(C(=O)Nc2ccc3c(c2)B(O)OC3(C)C)cc1	3.9	73.6	8	61.3	15.4	11.9	> 6.2	> 100	3.6	> 50	4.4		66	54	> 100	> 10	> 10	> 10	> 10
Cn1c([N+](=O)[O-])cnc1CCc1ccc(S(C)(=N)=O)cc1 (configuration not stated)	11.8	> 100	100	100	> 20	> 20	49.4	> 100	> 20	> 50	> 20								
CS(=O)(=O)c1ccc(OCC2Cn3cc([N+](=O)[O-])nc3O2)cc1 (configuration not stated)	> 20	> 100	100	100	4.5	> 20	15.2	> 100	> 20	> 50	> 20								
Cn1c([N+](=O)[O-])cnc1C(=O)Nc1ccc(F)cc1C(F)(F)F	1.2	> 100	100	100	12.2	8.1	> 6.2	> 100	4.5	> 50	2.3				> 100	> 10	> 10	> 10	> 10
C[S+]([O-])c1ccc(C(=O)Nc2ccc3c(c2)B(O)OC3(C)C)cc1 (configuration not stated)	> 20	> 100	95.2	100	> 20	> 16.8	25.7	> 100	> 20	> 50	> 20	Not_active		54.2					
Cn1c([N+](=O)[O-])cnc1C(=O)N1CCS(=O)(=O)CC1	3.4	> 100	100	100	13.7	7.5	> 6.2	> 100	13.3	> 50	12.2								
CSc1ccc(OCc2ncc(C#N)n2C)cc1	> 20	> 99.8	8.2	82.6	> 20	> 20	27.1	> 100	> 20	> 50	> 20								
